According to publication PMC6128401 (Molecular pharmaceutics, 2017):

Experiments:
[1] = type: physicochemical
Outline: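 Labelling used ~2 GBq ¹⁷⁷LuCl₃ in 1 mL dilute HCl, heated at 80°C for 15-25 min. Kits were stored up to 6 months; labelled product was held up to 48 h at room temperature or −20°C. Radiochemical purity was measured by RP-HPLC.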

[2] = target: T1, A431-CCK2R cell line expressing the human CCK2R (Homo sapiens, UniProt P32239); assay: Cell uptake; type: cell-based; conditions: A431-CCK2R cells, 2 h incubation, 0.4 nM
T1 sequence (P32239 1-447): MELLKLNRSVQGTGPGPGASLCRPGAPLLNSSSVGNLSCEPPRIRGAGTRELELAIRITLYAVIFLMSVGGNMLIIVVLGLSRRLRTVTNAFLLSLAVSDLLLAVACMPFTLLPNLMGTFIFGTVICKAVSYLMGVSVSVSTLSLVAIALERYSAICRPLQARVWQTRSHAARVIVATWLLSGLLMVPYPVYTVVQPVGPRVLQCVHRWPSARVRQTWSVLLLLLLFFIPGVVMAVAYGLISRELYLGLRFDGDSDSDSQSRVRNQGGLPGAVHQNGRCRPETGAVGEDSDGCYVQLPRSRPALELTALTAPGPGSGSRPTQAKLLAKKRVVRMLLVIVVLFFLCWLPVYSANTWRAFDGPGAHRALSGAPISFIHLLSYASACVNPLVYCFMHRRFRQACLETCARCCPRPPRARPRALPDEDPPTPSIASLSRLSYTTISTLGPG
Outline: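 A431-CCK2R and A431-mock cells were cultured in DMEM with 10% FBS, penicillin/streptomycin/L-glutamine at 37°C, 5% CO₂. They were seeded at 1.0×10⁶ cells/well and grown 48 h to confluency. Peptides were labelled with ¹⁷⁷LuCl₃ (~50 GBq/µmol) in ascorbate buffer pH 5 with gentisic acid and L-Met, 80°C. Triplicate wells received ~100,000 cpm (0.4 nM) for 2 h. The internalized fraction was gamma-counted as % of total added.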

[3] = Medullary toxicity: white blood cell and platelet counts; type: in vivo, BALB/c nude mice
Outline: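 Double-xenografted nude mice were dosed as in the therapy study (saline, 15 or 30 MBq i.v.), n=5. Weekly, 0.1 mL venous blood was drawn from the superficial temporal vein by lancet, up to eight samples per animal. White blood cells and platelets were counted on an automatic haematology analyser. Counts were expressed relative to basal values (week −2 = inoculation; week 0 = treatment).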

[4] = Chemical stability in phosphate buffered saline; type: physicochemical; conditions: PBS at RT, up to/after 4 h incubation
Outline: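 ¹⁷⁷Lu-labelled peptide (120 pmol/mL) was kept in phosphate buffered saline at room temperature. Aliquots were taken at intervals up to […] and analysed by HPLC for percentage intact radiopeptide relative to post-labelling radiochemical purity.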

[5] = Stability against enzymatic degradation in human serum; type: in vitro ADME
Outline: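 The ¹⁷⁷Lu-labelled peptide was incubated in human serum at 37°C and sampled at time points up to 24 h. Proteins were precipitated with acetonitrile (1:1.5) and centrifuged; supernatant was diluted 1:1 with water before HPLC for intact radiopeptide. Half-life came from first-order exponential decay fitting.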

[6] = Biodistribution: uptake in normal organs and tissues; type: in vivo, BALB/c nude mice; conditions: 30 min p.i.
Outline: (§1)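 Female and male BALB/c nude mice, 5-6 weeks old, carried A431-CCK2R and A431-mock xenografts in opposite flanks (2×10⁶ cells each). Tumours grew for ~14 days to ~0.2 g. Kit-prepared ¹⁷⁷Lu-peptide, 1 MBq (20 pmol; 50 GBq/µmol), was injected into the tail vein. Groups of five were killed at 30 min, 4 h, 1 d, 2 d, 3 d and 7 d; dissected tissues were gamma-counted and expressed as % IA/g.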

A431-CCK2R xenografts [7] = assay: Experimental radionuclide therapy, receptor-positive tumour growth; type: in vivo, BALB/c nude mice; conditions: for mean SGR A431-CCK2R: single i.v. treatment; for TVDT increase by a factor in comparison to the control group: A431-CCK2R tumours
A431-CCK2R xenografts [8] = assay: Biodistribution: uptake in receptor-positive tumour xenograft; type: in vivo, BALB/c nude mice; conditions: 30 min p.i.
Outline: as §1

[9] = Renal toxicity: creatinine and urea in serum; type: in vivo, BALB/c nude mice
Outline: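 The same treated double-xenografted nude mice (saline, 15 or 30 MBq i.v.; n=5) gave weekly venous blood samples. Serum creatinine and urea were measured with specific kits on a semiautomatic biochemical analyser. Values were compared between treated and control groups over weeks from cell inoculation (week −2) onward.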

A431-mock xenografts = assay: Experimental radionuclide therapy, receptor-negative tumour growth; type: in vivo, BALB/c nude mice; conditions: for mean SGR A431-mock: single i.v. treatment
[10] = 15 MBq, one week after treatment
[11] = 15 MBq group, week 0 (week of treatment)
[12] = 15 MBq group, week -2 (cell inoculation)
[13] = 30 MBq group, week 0 (week of treatment)
[14] = 30 MBq group, week -2 (cell inoculation)

CSCC[C@H](NC(=O)[C@H](Cc1c[nH]c2ccccc12)NC(=O)[C@H]1CCCCNC(=O)[C@H](NC(=O)CN2CCN(CC(=O)O)CCN(CC(=O)O)CCN(CC(=O)O)CC2)CCC(=O)N[C@@H](C)C(=O)N[C@@H](Cc2ccc(O)cc2)C(=O)N1)C(=O)N[C@@H](CC(=O)O)C(=O)N[C@@H](Cc1ccccc1)C(N)=O [^177Lu-DOTA-cyclo-MG1, metal not drawn]
improvement of RCP by freezer storage ([1]; -20°C versus RT): ~ 10% | degree of Met-oxidation ([1]; during storage of the kits): 3.8-6.1% | mean RCP for the different time points after storage of the kits ([1]; kit storage up to 6 months, n=4): 89.4±7.9% | RCP after preparation ([1]; kit-prepared, directly after preparation): 93.3±1.6% | RCP at 24 h after preparation ([1]; stored at RT): 89.8±2.8% | RCP up to 4 h after preparation ([1]; stored at RT): > 92% | internalized radioligand fraction (% of total) [2]: 15.2±2.6% | reduction in PLT counts compared to the basal value [3, 10]: 51.2-52.8% | reduction in WBC counts compared to the basal value [3, 10]: 37.8-40.8% | PLT value ([3]; 15 MBq, week 2 after treatment, reference 558-1,454): 531±26 ×10^9/L | decline of PLT value compared to the basal value ([3]; 30 MBq, after treatment): 44.8-58.0% | reduction of WBC value compared to the basal value ([3]; 30 MBq, week 1 after treatment): 67.2-70.9% | PLT value below the reference values ([3]; 30 MBq, week 1 and 2 after treatment): 486-530 ×10^9/L | WBC value below the lower reference limit ([3]; 30 MBq, week 1 and 2 after treatment, reference 3.11-13.04): 2.17-2.94 ×10^9/L | RCP during incubation in PBS [4]: 86% | half-life [5]: 30.1 h | kidney uptake, maximal value [6]: 1.75 % IA/g | mean SGR A431-CCK2R (A431-CCK2R xenografts [7]; 15 MBq group (0.6 nmol)): 0.046±0.002 | mean SGR A431-CCK2R (A431-CCK2R xenografts [7]; 30 MBq group (1.2 nmol)): 0.031±0.006 | TVDT increase by a factor in comparison to the control group (A431-CCK2R xenografts [7]; high activity group (30 MBq)): 2.6 | TVDT increase by a factor in comparison to the control group (A431-CCK2R xenografts [7]; low activity group (15 MBq)): 1.8 | maximal tumour uptake (A431-CCK2R xenografts [8]): 5.18 % IA/g | Creatinine (reference value 0.1-0.5) [9, 11]: 0.3 ± 0.2 mg/dL | Urea (reference value 17-38) [9, 11]: 26 ± 2 mmol/L | Creatinine (reference value 0.1-0.5) ([9]; 15 MBq group, week 1): 0.2 ± 0.1 mg/dL | Urea (reference value 17-38) ([9]; 15 MBq group, week 1): 32 ± 3 mmol/L | Creatinine (reference value 0.1-0.5) ([9]; 15 MBq group, week 2): 0.3 ± 0.1 mg/dL | Urea (reference value 17-38) ([9]; 15 MBq group, week 2): 33 ± 2 mmol/L | Creatinine (reference value 0.1-0.5) ([9]; 15 MBq group, week 3): 0.3 ± 0.2 mg/dL | Creatinine (reference value 0.1-0.5) ([9]; 15 MBq group, week 4): 0.5 ± 0.1 mg/dL | Creatinine (reference value 0.1-0.5) ([9]; 15 MBq group, week 5): 0.7 mg/dL | Creatinine (reference value 0.1-0.5) ([9]; 15 MBq group, week -1): 0.2 ± 0.1 mg/dL | Urea (reference value 17-38) ([9]; 15 MBq group, week -1): 33 ± 4 mmol/L | Creatinine (reference value 0.1-0.5) [9, 12]: 0.2 ± 0.1 mg/dL | Urea (reference value 17-38) [9, 12]: 31 ± 3 mmol/L | urea above the upper limit of the reference value ([9]; 15 MBq, beginning from week 3 after treatment): 39 to 48 mmol/L | Creatinine (reference value 0.1-0.5) [9, 13]: 0.3 ± 0.2 mg/dL | Urea (reference value 17-38) [9, 13]: 32 ± 5 mmol/L | Creatinine (reference value 0.1-0.5) ([9]; 30 MBq group, week 1): 0.3 ± 0.1 mg/dL | Urea (reference value 17-38) ([9]; 30 MBq group, week 1): 29 ± 4 mmol/L | Creatinine (reference value 0.1-0.5) ([9]; 30 MBq group, week 2): 0.2 ± 0.1 mg/dL | Creatinine (reference value 0.1-0.5) ([9]; 30 MBq group, week 3): 0.5 ± 0.2 mg/dL | Creatinine (reference value 0.1-0.5) ([9]; 30 MBq group, week -1): 0.2 ± 0.1 mg/dL | Urea (reference value 17-38) ([9]; 30 MBq group, week -1): 28 ± 3 mmol/L | Creatinine (reference value 0.1-0.5) [9, 14]: 0.2 ± 0.1 mg/dL | Urea (reference value 17-38) [9, 14]: 27 ± 5 mmol/L | urea levels above the reference limit ([9]; 30 MBq, beginning from week 2 after treatment): 39 to 52 mmol/L | creatinine levels above the reference limit ([9]; 30 MBq, beginning from week 4 after treatment): 0.6 to 0.8 mg/dL | mean SGR A431-mock (A431-mock xenografts; 15 MBq group (0.6 nmol)): 0.065±0.006 | mean SGR A431-mock (A431-mock xenografts; 30 MBq group (1.2 nmol)): 0.051±0.006 | TVDT increase by a factor in comparison to the control group (A431-mock xenografts; A431-mock tumours, high activity group (30 MBq)): 1.5
